This is an account of results in ChEMBL document CHEMBL5108090, “Structure-activity relationship study of PROTACs against hematopoietic prostaglandin D2 synthase” (RSC Med Chem, 2022).

Activity calls are given as the source filed them. No cut-off for these calls is given here.

The target of experiment [1] is T1, Hematopoietic prostaglandin D synthase (Homo sapiens, UniProt O60760). Briefly: Binding affinity to recombinant human H-PGDS incubated for 1 hrs by competitive fluorescence polarization assay. The procedure, abridged:
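Competitive FP assay using a commercial kit. Recombinant human H-PGDS, glutathione and fluorescent probe in assay buffer. Compounds were added from DMSO stocks at final 2.50 μM to 2.44 nM (11 points), in triplicate, for 1 h at room temperature. Read at ex 470/em 530 nm in mP. IC50 is the concentration giving a 50% mP reduction, from a semi-log plot.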
(In general: Fluorescence polarisation rises when a labelled molecule tumbles more slowly, as on binding a larger partner.)

In experiment [2] the target is T2, Protein cereblon/Hematopoietic prostaglandin D synthase (Homo sapiens, UniProt O60760+Q96SW2). Briefly: PROTAC activity at CRBN/H-PGDS in human KU812 cells assessed as reduction in H-PGDS levels incubated for 24 hrs by Western blotting analysis. Format: cell-based, KU812 cell line. Put shortly: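 KU812 cells were incubated with a compound concentration series for 24 h. SDS lysates (equal protein) were blotted for H-PGDS and β-actin with ECL quantification. The H-PGDS/actin ratio was set relative to DMSO (100%); mean ± SEM, n = 3. DC50 came from a linear fit through the three points spanning 50% protein level.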
Target sequence in this assay (O60760 whole entry): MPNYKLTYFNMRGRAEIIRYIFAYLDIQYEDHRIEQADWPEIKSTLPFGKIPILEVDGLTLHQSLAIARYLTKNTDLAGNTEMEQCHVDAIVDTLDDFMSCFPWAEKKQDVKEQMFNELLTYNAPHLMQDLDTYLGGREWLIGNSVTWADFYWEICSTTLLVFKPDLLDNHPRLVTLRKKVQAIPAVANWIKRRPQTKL
Target sequence in this assay (Q96SW2 whole entry): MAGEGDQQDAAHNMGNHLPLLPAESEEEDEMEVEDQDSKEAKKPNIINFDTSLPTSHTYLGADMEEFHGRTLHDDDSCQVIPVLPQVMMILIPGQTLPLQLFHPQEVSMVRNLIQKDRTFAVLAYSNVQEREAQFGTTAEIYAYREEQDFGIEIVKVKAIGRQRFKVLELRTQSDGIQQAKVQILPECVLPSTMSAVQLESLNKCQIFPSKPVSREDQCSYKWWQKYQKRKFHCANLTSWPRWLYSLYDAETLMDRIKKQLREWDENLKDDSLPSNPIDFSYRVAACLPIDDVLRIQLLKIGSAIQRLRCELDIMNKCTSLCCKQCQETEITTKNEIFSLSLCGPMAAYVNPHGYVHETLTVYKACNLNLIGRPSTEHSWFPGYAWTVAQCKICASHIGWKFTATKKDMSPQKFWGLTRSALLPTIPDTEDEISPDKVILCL

Experiment [3] concerns the target T2, Protein cereblon/Hematopoietic prostaglandin D synthase. Briefly: PROTAC activity at CRBN/H-PGDS in human KU812 cells assessed as reduction in A23187-stimulated PGD2 levels at 10 nM preincubated for 24 hrs followed by A23187 stimulation for 30 mins by ELISA analysis relative to control. The note with it: KU812 cell line, time 24.5 hrs. Format: cell-based. Put shortly:
(§1)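 KU812 cells (human CML; RPMI-1640, 10% FBS, penicillin–streptomycin) were treated with compound for 24 h. They were then stimulated with 5 μM calcium ionophore A23187 for 30 min. PGD2 in the culture medium was quantified by PGD2-MOX ELISA per the kit instructions.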
(In general: An ELISA detects its analyte on a solid surface through an enzyme-linked reagent.)
Target sequence in this assay (O60760 whole entry, looked up): as the sequence (O60760 whole entry) above
Target sequence in this assay (Q96SW2 whole entry, looked up): as the sequence (Q96SW2 whole entry) above

Experiment [4] deals with T1, Hematopoietic prostaglandin D synthase. Briefly: Inhibition of H-PGDS in human KU812 cells assessed as reduction in A23187-stimulated PGD2 levels at 10 nM preincubated for 24 hrs followed by A23187 stimulation for 30 mins by ELISA analysis. Format: cell-based. The note with it: KU812 cell line, time 24.5 hrs. Put shortly: as §1
The target in experiment [5] is T2, Protein cereblon/Hematopoietic prostaglandin D synthase. Put plainly: PROTAC activity at CRBN/H-PGDS in human KU812 cells assessed as reduction in H-PGDS levels at 1 nM incubated for 6 hrs by Western blotting analysis. It is filed as cell-based. Conditions: KU812 cell line. Put shortly:
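KU812 cells were exposed to compound for 6 h, with MG132 or MLN7243 co-treatment or ligand competition in some arms. Lysates in SDS buffer were boiled and equal protein by BCA was run on SDS-PAGE. Blots used anti-H-PGDS and anti-β-actin with ECL detection. H-PGDS/β-actin was normalized to the DMSO control (100%); mean ± SEM, n = 3.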
Target sequence in this assay (O60760 whole entry, looked up): as the sequence (O60760 whole entry) above
Target sequence in this assay (Q96SW2 whole entry, looked up): as the sequence (Q96SW2 whole entry) above
(A western blot detects proteins with antibodies after separation by electrophoresis.)

T1 sequence (O60760 whole entry): as the sequence (O60760 whole entry) above

Usually IC50 stands for the midpoint of a concentration-inhibition curve. Take `Cn1cccc1C(=O)N1CCN(C(=O)Nc2ccc(N3CCC(C(=O)N4CCN(c5cccc6c5C(=O)N(C5CCC(=O)NC5=O)C6=O)CC4)CC3)cc2)CC1` (configuration not stated): the IC50 in experiment [1] was 78.1 nM. For the same compound, the DC50 in experiment [2] is 0.0714 nM. The outcome in experiment [3] was Active.
On to `O=C(Nc1ccc(N2CCC(C(=O)N3CCOCC3)CC2)cc1)c1cnc(Oc2ccccc2)nc1`, for which the 50% inhibitory concentration (IC50) in experiment [1] was 211 nM. In experiment [4], the inhibition entry is “Active”.
For `Cn1cccc1C(=O)N1CCN(C(=O)Nc2ccc(N3CCC(C(=O)N4CCOCC4)CC3)cc2)CC1`, the half-inhibitory concentration (IC50) in experiment [1] was 134 nM. Moreover, the inhibition entry in experiment [4] was “Active”.
As to `Cn1cccc1C(=O)N1CCN(C(=O)Nc2ccc(N3CCC(C(=O)N4CCN(c5ccc6c(c5)C(=O)N(C5CCC(=O)NC5=O)C6=O)CC4)CC3)cc2)CC1` (configuration not stated), in experiment [1], the IC50 worked out at 124 nM. In experiment [2], the DC50 is 0.0238 nM. Also, in experiment [3], the outcome was Active.
As to `O=C1CCC(N2C(=O)c3cccc(N4CCN(C(=O)C5CCN(c6ccc(NC(=O)c7cnc(Oc8ccccc8)nc7)cc6)CC5)CC4)c3C2=O)C(=O)N1` (configuration not stated), the IC50 in experiment [1] came out at 116 nM. The DC50 in experiment [2] is 0.0187 nM. For the same compound, in experiment [3], the outcome was Active.
Turning to `O=C1CCC(N2C(=O)c3ccc(N4CCN(C(=O)C5CCN(c6ccc(NC(=O)c7cnc(Oc8ccccc8)nc7)cc6)CC5)CC4)cc3C2=O)C(=O)N1` (configuration not stated), in experiment [1], the IC50 is 196 nM. The DC50 in experiment [2] is 0.0276 nM. Further, the result in experiment [5] and in experiment [3] was Active.
